# A selection: hits, their analogues and other compounds. The true share with any hit is near 1.2%.
# TDP2 inh – blocks human TDP2 phosphodiesterase activity; O95551; recombinant TDP2, T5PNP hydrolysis, p-nitrophenol absorbance 415 nm; inhibition, % at 12.8 µM; 370,000 tested, 0.34% active; AID 720702;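 active = inhibition above the mean of all tested compounds plus 3 SD, set per campaign, cut at about 25% in these data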
#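 Read-out basis: percent inhibition. System: recombinant human TDP2. Buffer or medium: Mg2+-containing Tris-HCl buffer, pH 7.5. Repeats: single replicate. Timing: reaction 2 h, 37 °C. Benchmarks: high control without enzyme, low control DMSO plus TDP2. Probe or stimulus: 5 mM T5PNP. Doses: 12.8 µM only. Measured by: epi absorbance of p-nitrophenol freed from T5PNP by hydrolysis.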
# NSD2 inh – NSD2 (human) methyltransferase inhibition. NSD2 peptide methylation, AlphaScreen, 120 min. inhibition, % at 12.5 µM. 310,000 tested, 0.54% active. AID 743445; in the data active = inhibition above about 50%
# Target sequence (O96028 whole entry, looked up): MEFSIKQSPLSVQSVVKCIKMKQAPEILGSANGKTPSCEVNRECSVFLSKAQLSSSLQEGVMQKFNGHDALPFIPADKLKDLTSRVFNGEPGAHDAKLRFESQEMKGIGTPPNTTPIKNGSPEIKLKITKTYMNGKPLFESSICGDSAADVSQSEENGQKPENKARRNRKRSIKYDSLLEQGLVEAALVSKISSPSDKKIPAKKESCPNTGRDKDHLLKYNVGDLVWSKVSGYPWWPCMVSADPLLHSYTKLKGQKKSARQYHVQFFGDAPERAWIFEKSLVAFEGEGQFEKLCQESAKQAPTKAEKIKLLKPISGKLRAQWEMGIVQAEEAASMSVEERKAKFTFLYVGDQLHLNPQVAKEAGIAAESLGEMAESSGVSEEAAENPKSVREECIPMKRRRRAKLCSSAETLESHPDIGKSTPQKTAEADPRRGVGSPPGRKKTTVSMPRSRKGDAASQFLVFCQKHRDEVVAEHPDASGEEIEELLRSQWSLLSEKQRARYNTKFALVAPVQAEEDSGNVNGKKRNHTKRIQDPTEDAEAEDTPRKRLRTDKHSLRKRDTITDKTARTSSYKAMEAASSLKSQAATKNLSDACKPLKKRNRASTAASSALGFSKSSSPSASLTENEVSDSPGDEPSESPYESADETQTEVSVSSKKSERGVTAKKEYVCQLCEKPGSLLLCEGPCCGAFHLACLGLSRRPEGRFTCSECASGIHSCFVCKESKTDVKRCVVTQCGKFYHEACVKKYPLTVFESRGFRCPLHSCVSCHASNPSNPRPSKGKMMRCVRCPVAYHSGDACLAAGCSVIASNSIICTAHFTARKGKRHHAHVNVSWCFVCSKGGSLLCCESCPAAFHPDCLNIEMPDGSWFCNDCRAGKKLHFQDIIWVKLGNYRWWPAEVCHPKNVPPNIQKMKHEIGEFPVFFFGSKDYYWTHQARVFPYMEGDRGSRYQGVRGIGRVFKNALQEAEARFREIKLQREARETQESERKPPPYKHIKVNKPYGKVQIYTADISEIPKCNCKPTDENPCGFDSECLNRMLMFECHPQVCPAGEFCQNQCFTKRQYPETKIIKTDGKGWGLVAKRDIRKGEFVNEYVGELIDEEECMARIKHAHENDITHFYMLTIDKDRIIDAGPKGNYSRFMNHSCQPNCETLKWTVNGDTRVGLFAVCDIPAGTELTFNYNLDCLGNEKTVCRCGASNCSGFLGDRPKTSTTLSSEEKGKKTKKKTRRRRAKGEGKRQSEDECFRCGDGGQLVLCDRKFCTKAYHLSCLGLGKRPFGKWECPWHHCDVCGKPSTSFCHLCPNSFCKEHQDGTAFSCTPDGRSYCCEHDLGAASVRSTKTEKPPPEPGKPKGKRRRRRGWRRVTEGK
# Fh CTSL1 inh – cathepsin L1 inhibition, PFM18AAP counter-screen. inhibition, % at 5.96 µM. recombinant F. hepatica cathepsin L1, Z-Leu-Arg-MCA fluorescence. 300,000 tested, 0.49% active. AID 1906;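 active = inhibition above the mean of all tested compounds plus 3 SD, set per screening campaign, cut at about 17% in these data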
# UBC9 SUMO inh – SUMOylation inhibition; 290,000 tested, 0.36% active; inhibition, % at 35 µM; P63279; HTRF SUMOylation assay, SAE1/SAE2 + UBC9, in vitro; in the data active = inhibition above about 50%, passing the limit was not always enough
# AlphaScreen art – counter-screen for NSD2 inhibitors: AlphaScreen artifacts; AID 1053174; 1,500 tested, 9.4% active; AlphaScreen artifact counterscreen, preloaded methylated H4 peptide; shares compounds with NSD2 inh; AC35, µM (doses to about 10 µM); call rule not given here
# A number is an active result; i = inactive; nt = no result given.
SMILES,TDP2 inh,NSD2 inh,Fh CTSL1 inh,UBC9 SUMO inh,AlphaScreen art
Cn1c(COc2ccc(Cl)cc2)nnc1SCC(=O)NC1CCCCC1,i,51,i,nt,i
O=C(c1ccccc1F)N(Cc1cccs1)C1CCS(=O)(=O)C1 (configuration not stated),i,85,i,i,i
CCCC(=O)Nc1ccc(C(=O)O)cc1NC(=O)CCC,i,72.3,i,i,i
CCC1(c2ccccc2)NC(=O)N(CC(=O)Nc2ccc(N3CCCC3)cc2C)C1=O (configuration not stated),i,i,i,nt,nt
Cc1cc(C(O)c2ncc(-c3ccc(Cl)cc3)[nH]2)ccc1F (configuration not stated),i,i,nt,nt,nt
CC(=O)C1=C(C)N(Cc2ccc(Br)cc2)C(=S)NC1c1ccc(F)cc1 (configuration not stated),i,i,nt,nt,nt
Cn1c(SCc2ccccc2C#N)nc2ccccc2c1=O,i,99.6,i,i,i
O=C(OC(C(=O)NCc1cccs1)c1ccccn1)c1cccs1 (configuration not stated),i,i,i,i,nt
CCn1c(O)c(C=Nc2ccccc2)sc1=S,i,i,i,i,nt
CCn1cc(C(=O)N[C@H](C(=O)NCCO)C(C)C)c(=O)c2cc3c(cc21)OCO3,i,i,i,i,nt
CCN(CC)CCNC(=S)Nc1ccc2nc(N3CCCC3)cc(C)c2c1,i,65.9,i,i,i
Fc1ccc(COc2ccccc2CNc2nn[nH]n2)cc1,i,i,i,i,nt
CCOc1ccc(NC(=O)CN(c2cccc(C(F)(F)F)c2)S(C)(=O)=O)cc1,i,113.0,i,i,i
Cc1cccc(NC(=O)c2ccc(NS(=O)(=O)c3cccc4cccnc34)cc2)c1,i,53,nt,nt,i
O=C(Nc1cc(C(F)(F)F)ccc1N1CCCC1)C1CC(=O)N(Cc2ccccc2)C1 (configuration not stated),i,56,nt,nt,i
O=C(CN1CCC(NC(=O)NC2CCCC2)CC1)Nc1ccc2c(c1)OCCO2,i,i,nt,nt,nt
Cc1nnc(Sc2cc(NCCCO)c([N+](=O)[O-])c3nonc23)s1,i,nt,nt,i,nt
N#Cc1c(N)n(CCNC(=O)c2ccc(Cl)cc2)c2nc3ccccc3nc12,i,i,i,i,nt
OC1Cc2ccccc2C1Nc1cccc(C(F)(F)F)c1 (configuration not stated),i,i,nt,nt,nt
O=C(Nc1cc2c(cc1Br)OCCO2)c1ccco1,i,i,i,i,nt
O=C(O)c1cc(N2C(=O)C=CC2=O)cc(N2C(=O)C=CC2=O)c1,i,88.0,nt,nt,i
COc1ccc(C(C#N)N2N=C(C)CC2c2ccccc2)cc1 (configuration not stated),i,i,i,i,nt
O=C(Nc1ccc(F)cc1)OCc1cn(Cc2ccccc2)nn1,i,nt,nt,nt,nt
Oc1cccc(/C=N/N(Cc2ccccc2)c2ccccc2)c1,i,i,i,i,nt
Cc1ccc(OCc2cnc(Cl)s2)c(C)c1,i,52.0,i,i,i
SMILES,TDP2 inh,NSD2 inh,Fh CTSL1 inh,UBC9 SUMO inh,AlphaScreen art
CC(C)(C)OC(=O)N1C(=O)[C@](OC(=O)c2ccccc2)(c2ccc(F)cc2)c2ccccc21,i,nt,nt,nt,nt
CCN(CC)CCC(=O)c1ccc(F)cc1,i,59.5,i,i,i
N=C1/C(=C/c2coc3ccccc3c2=O)C(=O)N=C2SC(c3ccco3)=NN12,nt,84.1,i,i,i
COc1ccccc1N1CCN(S(=O)(=O)CCNC(=O)CCc2ccccc2)CC1,i,i,nt,nt,nt
COc1ccc(-n2c(C)ccc2-c2ccccc2)cn1,i,58,i,i,i
O=C(NCc1ccc(F)cc1F)Nc1cnccc1C(F)(F)F,i,i,i,i,nt
Cc1nn(-c2ccccc2)c2c1C(c1ccc(Br)s1)C(C#N)=C(N)O2 (configuration not stated),nt,nt,nt,i,nt
Cc1sc2nc[nH]c(=O)c2c1-c1ccc(F)cc1,i,i,i,i,nt
CC(=O)N1N=C(c2ccc(Br)cc2)CC1c1ccc(Br)cc1 (configuration not stated),i,i,nt,nt,nt
O=C(/C=C/c1ccc(O)c(O)c1)O[C@@H]1C[C@](O)(C(=O)O)C[C@@H](O)[C@H]1O,i,nt,i,nt,nt
O=C(CNc1ccc(F)cc1)N/N=C/c1c(O)ccc2ccccc12,i,70,i,i,i
O=C(Cc1cccc2ccccc12)Nc1ccccc1F,nt,i,nt,nt,nt
COC(=O)c1ccc(Cn2cnc3c(sc4nc(N5CCOCC5)c5c(c43)CCCC5)c2=O)o1,i,75,i,i,i
COc1ccc(S(=O)(=O)Nc2ccccc2C(=O)NC(C)(C)C)cc1OC,i,i,i,i,nt
NS(=O)(=O)c1ccc(N/N=C/c2ccccc2Br)cc1,i,i,i,i,nt
O=C(O)c1cc(-c2ccc(/C=C3/SC(=S)N(Cc4ccccc4)C3=O)o2)ccc1Cl,i,i,nt,i,nt
CCC1(c2ccc(F)cc2)NC(=O)N(CC(=O)N(CCC#N)c2ccccc2)C1=O (configuration not stated),i,60.4,i,i,i
COC(=O)C1=C(C)N(Cc2cccc(C(F)(F)F)c2)C(=NCc2ccccc2C(F)(F)F)NC1c1ccc(Cl)cc1 (configuration not stated),i,nt,nt,nt,nt
COC1=CC(=O)C(OC)=C(OC)C1=O,i,101,nt,nt,i
CCN1CCc2nc3ccccc3c(C(=O)Nc3ccc(F)cc3)c2C1,i,i,i,i,nt
CCCCc1ccc(NC(=O)CSc2nc(=O)n(CCN(CC)CC)c3c2CCCC3)cc1,i,65.8,i,nt,i
COCCCNCCCCOc1ccccc1-c1ccccc1,i,i,i,i,nt
Nc1ccn([C@@H]2O[C@H](C(=O)N[C@H](Cc3ccccc3)C(=O)NCC(F)(F)F)[C@@H](O)[C@H]2O)c(=O)n1,i,nt,nt,nt,nt
Cc1oc(-c2cccs2)nc1CN1CCN(C2CCCC2)C(CCO)C1 (configuration not stated),i,52,i,i,i
COc1ccc(/C=C/C(=O)OCC(=O)NCC2CCCO2)cc1 (configuration not stated),i,53.9,i,i,i
SMILES,TDP2 inh,NSD2 inh,Fh CTSL1 inh,UBC9 SUMO inh,AlphaScreen art
O=C1ON=C(c2ccccc2)/C1=C/c1ccc(O)cc1,i,63,i,i,i
COc1ccc(N2CCOCC2)c(NC(=O)c2ccc3c(c2)OCO3)c1,i,53,i,i,i
C[C@@H]1CCCCO[C@@H](CN(C)Cc2ccncc2)[C@@H](C)CN([C@H](C)CO)C(=O)c2cc(NC(=O)c3ccccc3)ccc2O1,i,nt,nt,nt,nt
O=C(CC(c1ccc(F)cc1)c1ccco1)N1CCOCC1 (configuration not stated),i,i,i,i,nt
CCNc1ccccc(C(=O)/C=C/c2ccc3c(c2)OCO3)c1=O,i,66,i,i,i
Cc1nc(NC2CCCCC2)c2nnn(Cc3ccccc3Cl)c2n1,i,i,i,i,nt
CCN(CC)CCCN(Cc1cc2cc3c(cc2[nH]c1=O)OCO3)C(=S)NCCCOC,i,74.9,i,i,i
O=C(CSc1nccn1-c1ccc(F)cc1)NCc1ccc(F)cc1,i,50.1,i,i,i
O=C(Cc1csc(N2CCOCC2)n1)N/N=C/c1ccc(O)c(O)c1O,i,76.7,nt,93.4,i
COc1ccc(C)cc1COC(=O)c1[nH]c(C)c(C(C)=O)c1C,i,55,i,i,i

# Source: PubChem
